Data on 26 molecules can be found in ChEMBL document CHEMBL1687897, “Design, synthesis and biological activity of pyrazolo[1,5-a]pyrimidin-7(4H)-ones as novel Kv7/KCNQ potassium channel activators” (Eur J Med Chem, 2011).

Experiment [1] addresses T1, Voltage-gated potassium channel, KQT; KCNQ2(Kv7.2)/KCNQ3(Kv7.3) (Homo sapiens) (UniProt O43526+O43525). As to the kind of experiment: Activation of KCNQ2/Q3 expressed in CHO cells at 100 uM by atomic absorption Rb'+ efflux assay. The experiment is classed as cell-based. Summed up:
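Stable KCNQ2/KCNQ3 CHO cells were Rb+-loaded 3 h at 37 °C and washed. Compound was given once at a single screening concentration in 20 mM K+ depolarization buffer for 10 min. Supernatant Rb+ was measured by flame atomic absorption at 780 nm. A rubidium response under 15% of control was scored as no activity.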

Experiment [2] has as its target Voltage-gated potassium channel, KQT; KCNQ2(Kv7.2)/KCNQ3(Kv7.3) (Homo sapiens, UniProt O43525+O43526). Kind of experiment: Activation of KCNQ2/Q3 expressed in CHO cells by atomic absorption Rb'+ efflux assay. The experiment is classed as cell-based. The essentials:
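CHO cells stably expressing KCNQ2/KCNQ3 were plated at 20,000 cells/well overnight at 37 °C. They were loaded 3 h in buffer containing 5.4 mM RbCl (pH 7.4), then washed three times with 5.4 mM KCl buffer. Compound was applied in 20 mM K+ depolarization buffer for 10 min. Supernatant Rb+ was read by flame atomic absorption at 780 nm against a 0–5 mg/l calibration. EC50 from n = 3.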

In experiment [3] the target is T1, Voltage-gated potassium channel, KQT; KCNQ2(Kv7.2)/KCNQ3(Kv7.3) (Homo sapiens). As to the kind of experiment: Activation of human KCNQ2/Q3 expressed in CHO cells assessed as increase in channel current at -40 mV holding potential at 10 uM by whole cell patch-clamp assay. The experiment is classed as cell-based. Summed up:
(§1)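 Perforated whole-cell patch clamp was run on CHO cells stably expressing KCNQ2/KCNQ3. Cells were held at −80 mV for 500 ms, stepped to −40 mV for 800 ms, then returned to −80 mV for 800 ms. The activation current and the deactivation tail current were measured, with a time course of current recorded at −40 mV.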
A general note: In patch-clamp work, channel activity is measured electrically.

For experiment [4] the target is unchanged. As to the kind of experiment: Activation of human KCNQ2/Q3 expressed in CHO cells assessed as increase in channel current at -40 mV holding potential at 100 uM by whole cell patch-clamp assay. In kind it is cell-based. The essentials:
as §1

For experiment [5] the target is unchanged. Kind of experiment: Activation of human KCNQ2/Q3 expressed in CHO cells held at -80 mV for 500 ms followed by depolarized to -40 mV for 800 ms followed by 800 ms pulse-back to -80 mV assessed as increase in both activation and deactivation tail current at 100 uM by whole cell patch-clamp assay.
Experiment [6] shares this target. Kind of experiment: Activation of human KCNQ2/Q3 expressed in CHO cells held at -80 mV for 500 ms followed by depolarized to -40 mV for 800 ms followed by 800 ms pulse-back to -80 mV assessed as increase in both activation and deactivation tail current at 10 uM by whole cell patch-clamp assay.
For experiment [7], the target named is T2, Potassium voltage-gated channel subfamily KQT member 1 (Homo sapiens, UniProt P51787).
T2 sequence (P51787 whole entry): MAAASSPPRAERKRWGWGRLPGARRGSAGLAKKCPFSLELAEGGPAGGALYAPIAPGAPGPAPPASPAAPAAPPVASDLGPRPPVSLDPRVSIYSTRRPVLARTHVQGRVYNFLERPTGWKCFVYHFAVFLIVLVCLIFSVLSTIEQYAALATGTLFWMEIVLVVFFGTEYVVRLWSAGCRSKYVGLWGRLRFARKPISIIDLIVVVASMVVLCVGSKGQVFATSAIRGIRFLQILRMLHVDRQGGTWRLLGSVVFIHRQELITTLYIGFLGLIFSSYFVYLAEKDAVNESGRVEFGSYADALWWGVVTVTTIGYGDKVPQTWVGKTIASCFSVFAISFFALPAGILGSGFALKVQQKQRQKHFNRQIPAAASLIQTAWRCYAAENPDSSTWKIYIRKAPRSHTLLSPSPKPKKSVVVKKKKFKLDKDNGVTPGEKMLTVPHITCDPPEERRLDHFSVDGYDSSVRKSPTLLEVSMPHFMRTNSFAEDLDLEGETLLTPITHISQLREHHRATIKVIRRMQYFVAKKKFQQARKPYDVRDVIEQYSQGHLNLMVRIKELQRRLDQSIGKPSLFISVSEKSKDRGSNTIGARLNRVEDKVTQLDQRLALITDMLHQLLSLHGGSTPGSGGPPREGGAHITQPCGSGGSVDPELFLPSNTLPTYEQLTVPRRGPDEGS
Kind of experiment: Activation of KCNQ1 expressed in HEK293 cells by atomic absorption Rb'+ efflux assay. In kind it is cell-based. The essentials:
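HEK293 cells stably expressing KCNQ1 (G418 selection) were plated at 20,000 cells/well overnight. They were loaded 3 h with 5.4 mM RbCl buffer at 37 °C and washed. Compound was applied in 20 mM K+ depolarization buffer for 10 min. Supernatant Rb+ was measured by flame atomic absorption at 780 nm. EC50 from n = 3.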

Experiment [8] in a line: Selectivity ratio of EC50 for KCNQ1 to KCNQ2/Q3 by atomic absorption Rb'+ efflux assay.

Structures are written as SMILES. Activity calls are given as the source filed them. The calls are words filed in the database; no cut-off is given here.

Voltage-gated potassium channel, KQT; KCNQ2(Kv7.2)/KCNQ3(Kv7.3), sequence (O43526 whole entry): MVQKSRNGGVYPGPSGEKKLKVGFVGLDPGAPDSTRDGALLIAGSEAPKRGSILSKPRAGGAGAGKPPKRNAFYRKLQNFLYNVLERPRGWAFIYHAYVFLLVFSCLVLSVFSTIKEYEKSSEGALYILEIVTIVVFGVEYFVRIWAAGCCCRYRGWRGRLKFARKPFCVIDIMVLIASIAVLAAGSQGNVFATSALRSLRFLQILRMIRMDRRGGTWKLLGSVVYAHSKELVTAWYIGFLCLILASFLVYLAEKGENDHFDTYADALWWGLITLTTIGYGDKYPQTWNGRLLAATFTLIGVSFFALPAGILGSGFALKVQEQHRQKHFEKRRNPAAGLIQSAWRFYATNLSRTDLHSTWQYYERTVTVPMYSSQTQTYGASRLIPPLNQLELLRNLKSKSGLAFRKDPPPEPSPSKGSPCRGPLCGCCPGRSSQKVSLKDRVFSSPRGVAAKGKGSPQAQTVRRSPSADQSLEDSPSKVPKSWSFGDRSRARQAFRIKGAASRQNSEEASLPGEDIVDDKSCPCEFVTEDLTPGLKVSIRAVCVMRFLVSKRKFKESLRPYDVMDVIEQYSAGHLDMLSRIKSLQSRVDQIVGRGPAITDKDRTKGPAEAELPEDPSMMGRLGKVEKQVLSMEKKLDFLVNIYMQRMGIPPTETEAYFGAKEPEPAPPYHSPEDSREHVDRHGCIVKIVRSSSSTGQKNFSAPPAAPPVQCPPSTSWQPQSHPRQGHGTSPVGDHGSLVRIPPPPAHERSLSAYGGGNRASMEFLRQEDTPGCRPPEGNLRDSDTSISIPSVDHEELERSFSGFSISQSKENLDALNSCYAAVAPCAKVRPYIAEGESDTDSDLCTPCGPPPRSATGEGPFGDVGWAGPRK
Voltage-gated potassium channel, KQT; KCNQ2(Kv7.2)/KCNQ3(Kv7.3), sequence (O43525 whole entry): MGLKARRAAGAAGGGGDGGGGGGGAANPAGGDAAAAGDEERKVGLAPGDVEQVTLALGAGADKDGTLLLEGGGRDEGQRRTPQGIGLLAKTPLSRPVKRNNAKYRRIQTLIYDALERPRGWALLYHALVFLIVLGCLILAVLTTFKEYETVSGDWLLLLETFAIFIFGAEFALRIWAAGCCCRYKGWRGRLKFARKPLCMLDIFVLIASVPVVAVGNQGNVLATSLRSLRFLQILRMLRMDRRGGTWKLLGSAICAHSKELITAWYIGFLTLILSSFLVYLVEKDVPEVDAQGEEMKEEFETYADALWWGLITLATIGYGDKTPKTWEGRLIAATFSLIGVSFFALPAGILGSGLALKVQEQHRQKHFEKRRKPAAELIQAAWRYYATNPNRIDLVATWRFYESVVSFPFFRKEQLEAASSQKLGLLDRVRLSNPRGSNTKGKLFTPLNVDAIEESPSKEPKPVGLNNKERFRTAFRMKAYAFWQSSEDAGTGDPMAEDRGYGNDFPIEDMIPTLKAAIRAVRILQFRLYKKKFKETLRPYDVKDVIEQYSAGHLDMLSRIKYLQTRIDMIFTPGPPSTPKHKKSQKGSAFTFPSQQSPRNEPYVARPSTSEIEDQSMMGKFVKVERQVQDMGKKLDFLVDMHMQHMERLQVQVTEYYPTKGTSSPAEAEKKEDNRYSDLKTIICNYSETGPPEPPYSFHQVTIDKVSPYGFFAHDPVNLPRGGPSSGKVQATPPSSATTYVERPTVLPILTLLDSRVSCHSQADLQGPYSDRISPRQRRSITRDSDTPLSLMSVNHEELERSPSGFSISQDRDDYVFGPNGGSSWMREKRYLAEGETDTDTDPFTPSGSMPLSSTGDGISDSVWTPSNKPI

Take `O=c1cc(C(F)(F)F)[nH]c2c(-c3ccccc3)cnn12`: in experiment [1], the outcome was inactive.
A word on the EC50: it is the concentration at which the effect is half-maximal. Low readings indicate an effect from little substance, high ones a need for much substance. As to `CCOC(=O)Nc1ccc(NCc2ccc(F)cc2)cc1N` [EZOGABINE], a half-maximal response in experiment [2] (EC50) required 430 nM. Also, the outcome in experiment [3] was Active.
Turning to `O=c1cc(-c2cc(F)c(F)c(F)c2F)[nH]c2c(-c3ccccc3)c(C(F)(F)F)nn12`, the EC50 in experiment [2] came out at 600 nM.
The same measure, in the same setting: next, `O=c1cc(C(F)(F)F)[nH]c2c(-c3cccc4ccccc34)c(C(F)(F)F)nn12`: 4980 nM.
In experiment [2], `O=c1cc(C(F)(F)F)[nH]c2c(-c3ccccc3)c(C(F)(F)F)nn12` displayed a 50% effective concentration (EC50) of 1460 nM. Moreover, the outcome in experiment [4] and in experiment [5] was Active.
Take `O=c1cc(-c2cccc([N+](=O)[O-])c2)[nH]c2c(-c3ccccc3)c(C(F)(F)F)nn12`: in experiment [2], the concentration for a half-maximal effect (EC50) is 570 nM.
As to `O=c1cc(CCl)[nH]c2c(-c3ccc(Cl)cc3)c(C(F)(F)F)nn12`, the concentration giving a half-maximal response (EC50) in experiment [2] was found to be 2330 nM.
With `Cc1nn2c(=O)cc(CCl)[nH]c2c1-c1ccccc1`, the outcome in experiment [1] was inactive.
Consider `O=c1cc(-c2cccc([N+](=O)[O-])c2)[nH]c2c(-c3cccs3)c(C(F)(F)F)nn12`, for which the concentration for a half-maximal effect (EC50) in experiment [2] was found to be 580 nM.
As for `O=c1cc(CCl)[nH]c2c(-c3ccccc3)c(C(F)(F)F)nn12`, the half-maximal effective concentration (EC50) in experiment [2] stood at 2270 nM. Further, the outcome in experiment [4] and in experiment [5] was Active.
As to `O=c1cc(C(F)(F)F)[nH]c2c(-c3c[nH]c4ccccc34)c(C(F)(F)F)nn12`, the outcome in experiment [1] was inactive.
As to `O=c1cc(-c2cc(F)c(Cl)nc2Cl)[nH]c2c(-c3cccc4ccccc34)c(C(F)(F)F)nn12`, the concentration for a half-maximal effect (EC50) in experiment [2] was 150 nM. Moreover, the outcome in experiment [3] and in experiment [6] was Active.
On to `O=c1cc(CN2CCCCC2)[nH]c2c(-c3ccccc3)c(C(F)(F)F)nn12`, for which, in experiment [1], the result was inactive.
Still for that read-out and setting: for `CCOC(=O)c1c(C(F)(F)F)nn2c(=O)cc(CCl)[nH]c12` the value was “inactive”.
In experiment [2], `CC(C)(C)c1cc(=O)n2nc(C(F)(F)F)c(-c3cccc4ccccc34)c2[nH]1` returned an EC50 of 19300 nM.
Take `Oc1cc(-c2ccccc2)nc2c(-c3ccccc3)c(C(F)(F)F)nn12`: the result in experiment [1] was inactive.
The molecule `CC(C)(C)c1cc(=O)n2nc(C(F)(F)F)c(-c3ccccc3)c2[nH]1` showed an EC50 in experiment [2] of 6190 nM.
With `O=c1cc(-c2cc(F)c(F)cc2F)[nH]c2c(-c3ccc(Cl)cc3)c(C(F)(F)F)nn12`, the EC50 in experiment [2] was determined as 210 nM.
`O=c1cc(-c2cc(F)c(F)c(F)c2F)[nH]c2c(-c3cccs3)c(C(F)(F)F)nn12` showed an EC50 in experiment [2] of 160 nM.
The same measure, in the same setting: for `O=c1cc(C(F)F)[nH]c2c(-c3ccccc3)c(C(F)(F)F)nn12` the value was 4290 nM; for `COc1ccc(-c2c(C(F)(F)F)nn3c(=O)cc(-c4cc(F)c(Cl)nc4Cl)[nH]c23)cc1OC`, 230 nM.
Take `Cc1cc(O)n2nc(C(F)(F)F)c(-c3ccccc3)c2n1`: the outcome in experiment [1] was inactive.
`O=c1cc(-c2cc(F)c(Cl)nc2Cl)[nH]c2c(-c3ccccc3)c(C(F)(F)F)nn12`: the 50% effective concentration (EC50) amounted to 60 nM in experiment [2] and 49.3 µM in experiment [7]. For the same molecule, the result in experiment [3] and in experiment [6] was Active. For the same molecule, the Ratio EC50 in experiment [8] was found to be 800.
`COc1ccc(-c2cc(=O)n3nc(C(F)(F)F)c(-c4ccccc4)c3[nH]2)cc1` showed an EC50 in experiment [2] of 1930 nM.
Still for that read-out and setting: next, `O=c1cc(C(F)(F)F)[nH]c2c(-c3ccc(Cl)cc3)c(C(F)(F)F)nn12`: 2060 nM; `O=c1cc(CCl)[nH]c2c(-c3cccc4ccccc34)c(C(F)(F)F)nn12`: 1250 nM.
